The values that follow come from ChEMBL document CHEMBL1134283, “Rational design, discovery, and synthesis of a novel series of potent growth hormone secretagogues” (J Med Chem, 2001).

Where a SMILES comes first, the peptide text is derived from it. [ ]: non-standard residue; d: D form. d2Nal = N[C@H](Cc1ccc2ccccc2c1)C(=O)O; d(hPhe) = N[C@H](CCc1ccccc1)C(=O)O; Aib = CC(C)(N)C(=O)O

This test is filed under the species Rattus norvegicus. The test can be described thus: Effective concentration for ability to release growth hormone from rat pituitary cells. Type of test: functional, cell-based. As to conditions: Pituitary gland cell. In short, it runs like this:
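Rat anterior pituitaries were digested with 0.2% collagenase, 0.2% hyaluronidase and 200 U/mL DNase I. Cells were plated at 1.0 × 10⁵ cells/mL in DMEM with 7.5% horse serum and 5.0% fetal calf serum and cultured 3 days. After washes in medium with 20 mM HEPES pH 7.4, cells were exposed to compound for 15 min at 37 °C. Released GH was measured by RIA. EC50 was referenced to the maximal GH level from 10^-8 M KP-102.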
Consider `C[C@H](NC(=O)[C@@H](Cc1ccc2ccccc2c1)NC(=O)[C@@H](C)N)C(=O)N[C@@H](Cc1c[nH]c2ccccc12)C(=O)N[C@H](Cc1ccccc1)C(=O)N[C@@H](CCCCN)C(=O)O` (H-[dA][d2Nal]AW[dF]K-OH), for which a half-maximal response (EC50) required 1 nM.
On to `C[C@H](NC(=O)[C@@H](Cc1ccc2ccccc2c1)NC(=O)[C@@H](C)N)C(=O)N[C@@H](Cc1c[nH]c2ccccc12)C(=O)N[C@H](Cc1ccccc1)C(=O)N[C@@H](CCCCN)C(N)=O` [PRALMORELIN] (H-[dA][d2Nal]AW[dF]K-NH2), for which a half-maximal response (EC50) required 0.2 nM.
For `C[C@H](NC(=O)[C@@H](Cc1c[nH]c2ccccc12)NC(=O)[C@@H](N)Cc1c[nH]cn1)C(=O)N[C@@H](Cc1c[nH]c2ccccc12)C(=O)N[C@H](Cc1ccccc1)C(=O)N[C@H](CCCCN)C(N)=O` the value was 100 nM.
For `CC(C)[C@H](NC(=O)[C@@H](Cc1c[nH]c2ccccc12)NC(=O)[C@@H](N)Cc1c[nH]cn1)C(=O)N[C@@H](Cc1c[nH]c2ccccc12)C(=O)N[C@H](Cc1ccccc1)C(=O)N[C@@H](CCCCN)C(N)=O` (H-H[dW]VW[dF]K-NH2) the value was above 1000 nM; for `NC(=O)CN(CCc1ccccc1)C(=O)[C@@H](Cc1ccc2ccccc2c1)NC(=O)[C@@H](Cc1ccc2ccccc2c1)NC(=O)C1CCNCC1`, 0.1 nM; for `NCCNC(=O)[C@@H](Cc1ccc2ccccc2c1)NC(=O)CN1C(=O)CCS(=O)(=O)c2ccccc21`, 100 nM.
For `NCCNC(=O)[C@@H](Cc1ccc2ccccc2c1)NC(=O)CCN1C(=O)CCS(=O)(=O)c2ccccc21` the value was 10 nM; for `O=C(N[C@H](Cc1ccc2ccccc2c1)C(=O)N[C@@H](CO)Cc1ccc2ccccc2c1)C1CCNCC1`, 1.8 nM; for `NCC(O)CNC(=O)[C@@H](Cc1ccc2ccccc2c1)NC(=O)CCCN1C(=O)CCSc2ccccc21` (some centres undefined), 1 nM.
On to `C[C@H](NC(=O)[C@@H](Cc1ccc2ccccc2c1)NC(=O)[C@@H](C)N)C(=O)N[C@@H](Cc1c[nH]c2ccccc12)C(=O)N[C@H](Cc1ccccc1)C(=O)O`, for which the EC50 (in general, the concentration needed to bring the measured effect to its halfway point) was 10 nM.
The result for `NCCNC(=O)[C@@H](Cc1ccccc1)NC(=O)CN1C(=O)CCS(=O)(=O)c2ccccc21` reads 1000 nM; that for `C[C@H](NC(=O)[C@@H](Cc1ccccc1)NC(=O)[C@@H](C)N)C(=O)N[C@@H](Cc1ccccc1)C(=O)N[C@H](Cc1ccccc1)C(=O)N[C@@H](CCCCN)C(N)=O` (H-[dA][dF]AF[dF]K-NH2), 10 nM.
As to `NCCNC(=O)[C@H](Cc1ccccc1)NC(=O)CN1C(=O)CCSc2ccccc21`, the EC50 worked out at 1000 nM.
In turn, `CCOC(=O)[C@@H](CCc1ccccc1)NC(=O)[C@@H](Cc1c[nH]c2ccccc12)NC(=O)C(C)(C)N` (H-[Aib]-[dW]-[d(hPhe)]-OEt) yielded an EC50 of 3 nM.
